The IC50 is the point on the concentration scale where inhibition reaches its midpoint. The low end stands for greater potency in that assay, the high end for weaker potency in that assay.

Data on three compounds can be found in ChEMBL document CHEMBL4680175, “Sulfonamide-based ring-fused analogues for CAN508 as novel carbonic anhydrase inhibitors endowed with antitumor activity: Design, synthesis, and in vitro biological evaluation” (Eur J Med Chem, 2020).

The structures appear in SMILES notation. Active and inactive are the calls of the source. The rule behind the calls is not given here.

The test system of assay [1] is MCF7. In words: Antiproliferative activity against human MCF7 cells measured after 48 hrs under normoxic condition by MTT assay. The following applies: MCF7, 48 h. Format: functional, cell-based.
A further assay has as its system CCRF-CEM. Briefly: Antitumor activity against human CCRF-CEM cells assessed as cell growth inhibition at 10 uM incubated for 48 hrs by sulforhodamine B assay. Format: functional. The following applies: read-out: GI. In a few lines: (§1)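 NCI Drug Evaluation Branch protocol: primary single-dose screen at 10 μM across a 57-line human cancer panel. Drug exposure is 48 h. Cell growth and viability are read by sulforhodamine B assay. Data are given as a mean graph of percent growth of treated cells and reported as percentage growth inhibition (GI%).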
In general terms: In SRB staining, fixed cells bind dye roughly in proportion to their protein.

A further assay deals with HL-60(TB). In words: Antitumor activity against human HL-60(TB) cells assessed as cell growth inhibition at 10 uM incubated for 48 hrs by sulforhodamine B assay. Format: functional. The settings on record: read-out: GI. The procedure, abridged:
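Single-dose NCI-60-type screen of 57 human cancer cell lines at 10 μM under the NCI Drug Evaluation Branch protocol. Drugs exposed for 48 h; growth and viability read by sulforhodamine B assay. Data given as mean-graph percent growth of treated cells, expressed as percent growth inhibition.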

Another assay deals with RPMI-8226. In words: Antitumor activity against human RPMI8226 cells assessed as cell growth inhibition at 10 uM incubated for 48 hrs by sulforhodamine B assay. Type of assay: functional. The following applies: read-out: GI. The procedure, abridged:
as §1

Another assay concerns SR. In words: Antitumor activity against human SR cells assessed as cell growth inhibition at 10 uM incubated for 48 hrs by sulforhodamine B assay. Format: functional. The settings on record: read-out: GI. The procedure, abridged:
(§2)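 NCI one-dose screen: 57-cell-line panel exposed at 10 μM for 48 h, Drug Evaluation Branch protocol. Growth and viability read by sulforhodamine B; data given as percent growth inhibition from the mean-graph of percent growth of treated cells.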

In another assay the test system is A549. In words: Antitumor activity against human A549/ATCC cells assessed as cell growth inhibition at 10 uM incubated for 48 hrs by sulforhodamine B assay. Type of assay: functional. The following applies: read-out: GI. The procedure, abridged:
as §1

A further assay concerns EKVX. In words: Antitumor activity against human EKVX cells assessed as cell growth inhibition at 10 uM incubated for 48 hrs by sulforhodamine B assay. Format: functional. The settings on record: read-out: GI. The procedure, abridged: as §1
Another assay deals with HOP-62. Briefly: Antitumor activity against human HOP62 cells assessed as cell growth inhibition at 10 uM incubated for 48 hrs by sulforhodamine B assay. Format: functional. The following applies: read-out: GI. The procedure, abridged:
as §1

Another assay deals with NCI-H23. Briefly: Antitumor activity against human NCI-H23 cells assessed as cell growth inhibition at 10 uM incubated for 48 hrs by sulforhodamine B assay. Format: functional. The settings on record: read-out: GI. In a few lines: as §1
The subject of a further assay is NCI-H522. In words: Antitumor activity against human NCI-H522 cells assessed as cell growth inhibition at 10 uM incubated for 48 hrs by sulforhodamine B assay. Format: functional. The following applies: read-out: GI. In a few lines:
as §1

In the next assay the test system is COLO 205. In words: Antitumor activity against human COLO205 cells assessed as cell growth inhibition at 10 uM incubated for 48 hrs by sulforhodamine B assay. Format: functional. The settings on record: read-out: GI. In a few lines: as §1
A further assay relates to HCC 2998. In words: Antitumor activity against human HCC2998 cells assessed as cell growth inhibition at 10 uM incubated for 48 hrs by sulforhodamine B assay. Format: functional. The settings on record: read-out: GI. In a few lines:
as §1

The subject of a further assay is HCT-15. Briefly: Antitumor activity against human HCT15 cells assessed as cell growth inhibition at 10 uM incubated for 48 hrs by sulforhodamine B assay. Format: functional. The settings on record: read-out: GI. The procedure, abridged: as §1
Another assay concerns HT-29. Briefly: Antitumor activity against human HT-29 cells assessed as cell growth inhibition at 10 uM incubated for 48 hrs by sulforhodamine B assay. Format: functional. The settings on record: read-out: GI. In a few lines: as §1
A further assay concerns SW-620. In words: Antitumor activity against human SW620 cells assessed as cell growth inhibition at 10 uM incubated for 48 hrs by sulforhodamine B assay. Type of assay: functional. The settings on record: read-out: GI. The procedure, abridged:
as §2

The test system of the next assay is SF-295. Briefly: Antitumor activity against human SF295 cells assessed as cell growth inhibition at 10 uM incubated for 48 hrs by sulforhodamine B assay. Type of assay: functional. The following applies: read-out: GI. In a few lines:
as §1

For the next assay, the system named is SNB-19. In words: Antitumor activity against human SNB-19 cells assessed as cell growth inhibition at 10 uM incubated for 48 hrs by sulforhodamine B assay. Type of assay: functional. The following applies: read-out: GI. In a few lines: as §1
Another assay relates to M14. Briefly: Antitumor activity against human M14 cells assessed as cell growth inhibition at 10 uM incubated for 48 hrs by sulforhodamine B assay. Format: functional. The settings on record: read-out: GI. The procedure, abridged:
as §1

The subject of another assay is MDA-MB-435. In words: Antitumor activity against human MDA-MB-435 cells assessed as cell growth inhibition at 10 uM incubated for 48 hrs by sulforhodamine B assay. The settings on record: read-out: GI. Type of assay: functional. In a few lines: as §1
The next assay has as its system SK-MEL-28. In words: Antitumor activity against human SK-MEL-28 cells assessed as cell growth inhibition at 10 uM incubated for 48 hrs by sulforhodamine B assay. Type of assay: functional. The following applies: read-out: GI. In a few lines:
as §1

The test system of the next assay is UACC-257. Briefly: Antitumor activity against human UACC-257 cells assessed as cell growth inhibition at 10 uM incubated for 48 hrs by sulforhodamine B assay. Format: functional. The settings on record: read-out: GI. In a few lines:
as §2

In the next assay the test system is UACC-62. In words: Antitumor activity against human UACC-62 cells assessed as cell growth inhibition at 10 uM incubated for 48 hrs by sulforhodamine B assay. Format: functional. The settings on record: read-out: GI. In a few lines:
as §2

In the next assay the test system is OVCAR-4. Briefly: Antitumor activity against human OVCAR-4 cells assessed as cell growth inhibition at 10 uM incubated for 48 hrs by sulforhodamine B assay. Type of assay: functional. The settings on record: read-out: GI. In a few lines:
as §1

The test system of the next assay is OVCAR-5. Briefly: Antitumor activity against human OVCAR-5 cells assessed as cell growth inhibition at 10 uM incubated for 48 hrs by sulforhodamine B assay. Type of assay: functional. The following applies: read-out: GI. The procedure, abridged: as §1
For a further assay, the system named is SK-OV-3. In words: Antitumor activity against human SK-OV-3 cells assessed as cell growth inhibition at 10 uM incubated for 48 hrs by sulforhodamine B assay. Format: functional. The settings on record: read-out: GI. The procedure, abridged: as §1
In another assay the test system is DU-145. Briefly: Antitumor activity against human DU-145 cells assessed as cell growth inhibition at 10 uM incubated for 48 hrs by sulforhodamine B assay. The settings on record: read-out: GI. Format: functional. In a few lines:
as §1

Another assay deals with 786-0. Briefly: Antitumor activity against human 786-0 cells assessed as cell growth inhibition at 10 uM incubated for 48 hrs by sulforhodamine B assay. Format: functional. The settings on record: read-out: GI. The procedure, abridged:
as §1

Another assay concerns A498. Briefly: Antitumor activity against human A498 cells assessed as cell growth inhibition at 10 uM incubated for 48 hrs by sulforhodamine B assay. Format: functional. The settings on record: read-out: GI. In a few lines: as §1
The next assay deals with ACHN. In words: Antitumor activity against human ACHN cells assessed as cell growth inhibition at 10 uM incubated for 48 hrs by sulforhodamine B assay. Format: functional. The following applies: read-out: GI. In a few lines:
as §1

For a further assay, the system named is TK-10. Briefly: Antitumor activity against human TK-10 cells assessed as cell growth inhibition at 10 uM incubated for 48 hrs by sulforhodamine B assay. Type of assay: functional. The settings on record: read-out: GI. In a few lines:
as §2

The test system of assay [2] is MCF7. In words: Antiproliferative activity against human MCF7 cells measured after 48 hrs under CoCl2-induced hypoxic condition by MTT assay. Format: functional, cell-based. The settings on record: MCF7, 48 h. In general terms: Formazan colour is commonly taken as a measure of viable cells.
Assay [3] relates to MDA-MB-468. In words: Antiproliferative activity against human MDA-MB-468 cells measured after 48 hrs under normoxic condition by MTT assay. Type of assay: functional, cell-based. The following applies: MDA-MB-468, 48 h.
Assay [4] relates to MDA-MB-468. Briefly: Antiproliferative activity against human MDA-MB-468 cells measured after 48 hrs under CoCl2-induced hypoxic condition by MTT assay. Type of assay: functional, cell-based. The settings on record: MDA-MB-468, 48 h.
The test system of assay [5] is MCF7. In words: Induction of cell cycle arrest in human MCF7 cells assessed as decrease in S phase population at IC50 concentration incubated for 24 hrs by PI/RNase staining based flow cytometric analysis. Format: functional. In a few lines: (§3)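 Cells were washed in ice-cold PBS, fixed in ice-cold 70% ethanol, treated with 100 µg/mL RNase and stained with 40 µg/mL PI. DNA content was read by flow cytometry, with sub-G1 compared against control.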
A general note: A flow cytometer gives signals particle by particle.

Assay [6] has as its system MCF7. Briefly: Induction of cell cycle arrest in human MCF7 cells assessed as fold increase in apoptotic cells at sub-G1 phase at IC50 concentration incubated for 24 hrs by PI/RNase staining based flow cytometric analysis relative to control. Type of assay: functional. The procedure, abridged: as §3
In assay [7] the test system is MCF7. Briefly: Induction of apoptosis in human MCF7 cells assessed as late apoptotic cells by Annexin V-FITC/propidium iodide staining based flow cytometric analysis (reference value: 0.29 %). Format: functional.
The test system of assay [8] is MCF7. In words: Induction of apoptosis in human MCF7 cells assessed as necrotic cells by Annexin V-FITC/propidium iodide staining based flow cytometric analysis (reference value: 1.3 %). Format: functional.

As to `Cc1ccc(-c2nc3c(/N=N/c4ccc(S(N)(=O)=O)cc4)c(N)nn3c(N)c2C#N)cc1`, the IC50 came to 6.8 µM with MCF7 [1], 15.1 µM with MCF7 [2], 1.37 µM with MDA-MB-468 [3] and 3.03 µM in the assay with MDA-MB-468 [4]. Also, the inhibition of growth at 10 µM in the assay with CCRF-CEM was 88%; with HL-60(TB), 97%; with RPMI-8226, 116%; with SR, 71%; in the assay on A549, 37%; in the assay on EKVX, 30%. The inhibition of growth at 10 µM in the assay with HOP-62 amounted to 57%; with NCI-H23, 56%; with NCI-H522 it was 71%; in the assay on COLO 205 it was 86%; in the assay with HCC 2998, 48%; with HCT-15, 18%. Besides, the inhibition of growth at 10 µM in the assay with HT-29 is 64%; in the assay with SW-620, 83%; with SF-295, 51%; in the assay with SNB-19, 42%; with M14, 54%; in the assay with MDA-MB-435, 48%. The inhibition of growth at 10 µM in the assay with SK-MEL-28 was determined as 47%; in the assay with UACC-257 it was 28%; in the assay with UACC-62, 47%; in the assay on OVCAR-4 it was 48%; with OVCAR-5, 21%; with SK-OV-3, 36%. For the same compound, the inhibition of growth at 10 µM in the assay on DU-145 came out at 65%; in the assay with 786-0, 35%; in the assay with A498 it was 41%; in the assay with ACHN, 100%; in the assay on TK-10, 34%.

As to `N#Cc1c(-c2ccc(F)cc2)nc2c(/N=N/c3ccc(S(N)(=O)=O)cc3)c(N)nn2c1N`, the IC50 amounted to 2.96 µM in the assay with MCF7 [1], 7.73 µM in the assay with MCF7 [2], 5.38 µM in the assay on MDA-MB-468 [3] and 11.3 µM in the assay on MDA-MB-468 [4]. The inhibition of growth at 10 µM in the assay with CCRF-CEM is 51%; with RPMI-8226 it was 60%; in the assay with HOP-62, 21%; in the assay on NCI-H522, 32%. Further, the result in the assay on MCF7 [5] was Active. Also, in the assay with MCF7 [6], the “fold change (FC)” value was found to be 11. In addition, the Activity with MCF7 [7] turned out to be 10.89%; in the assay on MCF7 [8], 1.75%.

Regarding `N#Cc1c(-c2ccc(Cl)cc2)nc2c(/N=N/c3ccc(S(N)(=O)=O)cc3)c(N)nn2c1N`, the IC50 amounted to 2.07 µM in the assay with MCF7 [1], 10.3 µM in the assay on MCF7 [2], 11.4 µM with MDA-MB-468 [3] and 19.6 µM with MDA-MB-468 [4]. Moreover, the inhibition of growth at 10 µM in the assay with CCRF-CEM came out at 65%; with RPMI-8226 it was 58%; in the assay on HOP-62, 24%; in the assay with NCI-H522 it was 29%; in the assay with DU-145, 40%. Moreover, in the assay on MCF7 [5], the result was Active. In addition, the “fold change (FC)” value in the assay on MCF7 [6] is 8. For the same compound, the Activity in the assay with MCF7 [7] is listed as 8.2%; in the assay with MCF7 [8], 2.17%.
